Measured values from different studies.
Lines come from different studies, so protocols differ.
Target: Calcium/calmodulin-dependent protein kinase type 1D (CAMK1D, Homo sapiens, UniProt Q8IU85)

SMILES | effect on | mode | technique | tested at | quantity | result
CS(=O)(=O)c1cc(C2(NC(=O)c3cncc4c3cnn4-c3ccc(F)cc3)CC2)ccn1 | cell-free assay |  | competition with immobilised ligand | 1 µM | remaining binding | 90%
N#CC1c2c([nH]c3c(Cl)c(Cl)ccc23)C(=O)NC12CCCCC2 (racemic) | thermal stability |  | DSF | 10 µM | ΔTm | 0.7 °C
Cc1cc(-n2nc(Cc3cc(F)cc(C(F)(F)F)c3)nc2C)ccc1C(N)=O | cell-free assay |  | competition with immobilised ligand | 1 µM | remaining binding | 96%
Cn1c2c(c3ccc(Cl)c(Cl)c31)C(C#N)C1(CCCC1)NC2=O (stereo not drawn) | thermal stability |  | DSF | 10 µM | ΔTm | 0 °C
CN1CC(Oc2cnc(C#N)cc2-c2ccn3nc(NC(=O)C4CC4)cc3c2)C1 | enzyme activity | inhibitor |  | 1 µM | inhibition | -2%
O=c1cc(-c2cccc3c2Sc2ccccc2S3)oc(N2CCOCC2)c1 | enzyme activity | inhibitor |  | 0.5 µM | remaining activity | 106%
COc1cc(-c2cn(C3CCc4ccccc4N(CC(F)(F)F)C3=O)nn2)ccc1-n1ccc(C)n1 (stereo not drawn) | cell-free assay |  | competition with immobilised ligand | 1 µM | remaining binding | 100%
C[S+]([O-])c1ccc(-c2nc(-c3ccncc3)c(-c3ccc(F)cc3)[nH]2)cc1 (stereo not drawn) | cell-free assay |  |  | 0.5 µM | remaining signal | 105%
Cn1c2c(Cl)c(Cl)ccc2c2cn[nH]c(=O)c21 | thermal stability |  | DSF | 10 µM | ΔTm | -0.1 °C
O=C1NC(=O)c2cc(Nc3ccc(F)cc3)c(Nc3ccc(F)cc3)cc21 | cell-free assay |  |  | 0.5 µM | remaining signal | 78.1%
CNCc1ccccc1-c1csc([C@H](C)Nc2nc(C)nc3cc(OC)c(OC)cc23)c1 | cell-free assay |  | competition with immobilised ligand | 1 µM | remaining binding | 100%
CC/C(=N\NC(=O)NCc1cccc(O)c1)c1ccc(O)c(C)c1O | enzyme activity | inhibitor |  | 0.1 µM | inhibition | -3.5%
Cc1ccc(C(=O)Nc2ccc(CN3CCN(C)CC3)c(C(F)(F)F)c2)cc1C#Cc1cnc2cccnn12 | enzyme activity | inhibitor |  | 23.5 nM | remaining activity | 86%
Cn1c2c(c3ccc(Cl)c(Cl)c31)C(C#N)C1(CCOCC1)NC2=O (stereo not drawn) | thermal stability |  | DSF | 10 µM | ΔTm | -0.5 °C
CNC(=O)c1cc(Oc2ccc(NC(=O)Nc3ccc(Cl)c(C(F)(F)F)c3)cc2)ccn1 | enzyme activity | inhibitor |  | 0.3 µM | inhibition | 11%
CN(C)C(=O)Cn1cc(-c2nc(C3(c4ccc(-c5cnc(N)nc5)cc4)CC3)no2)cn1 | cell-free assay |  | competition with immobilised ligand | 1 µM | remaining binding | 100%
Cc1ccc(Nc2nccc(N(C)c3ccc4c(C)n(C)nc4c3)n2)cc1S(N)(=O)=O | enzyme activity | inhibitor |  | 10 µM | inhibition | 32%
COc1cc2ncnc(Nc3ccc(Oc4ccccc4)cc3C)c2cc1OC | enzyme activity | inhibitor |  | 1 µM | inhibition | 1%
CC1=C(C#N)C(c2ccc3c(c2)c(NC(=O)c2ccccc2C)nn3C)C(C#N)=C(C)N1 | cell-free assay |  | competition with immobilised ligand | 1 µM | remaining binding | 93%
N#CCCc1ccc2c(c1)-c1[nH]c3ccc([N+](=O)[O-])cc3c1CC(=O)N2 | cell-free assay |  |  | 0.5 µM | remaining signal | 91.8%
CCN1CCC2(CC1)NC(=O)c1c(c3ccc(Cl)c(Cl)c3n1C)C2C#N (racemic) | thermal stability |  | DSF | 10 µM | ΔTm | -0.1 °C
CCCS(=O)(=O)Nc1ccc(F)c(C(=O)c2c[nH]c3ncc(-c4ccc(Cl)cc4)cc23)c1F | enzyme activity | inhibitor |  | 1 µM | inhibition | < 10%
CCCOc1ccc(OC)c(F)c1C(=O)c1ccc(C(=O)N[C@@H]2CNC[C@H]2NC(=O)c2ccc3[nH]ncc3c2)cc1 | enzyme activity | inhibitor |  | 10 µM | remaining activity | 63%
CC(C)(O)[C@H]1CC[C@H](Nc2ccc3ncc(-c4cccc(C(F)(F)F)c4)n3n2)CC1 | enzyme activity | inhibitor |  | 1 µM | remaining activity | 83.7%
CCCCNc1ncc2c(-c3ccc(F)cc3)nn(C[C@H]3CC[C@H](N)CC3)c2n1 | target engagement in cells | inhibitor | chemoproteomics | 20 mM | inhibition | 5.9%
CN1CCC2(CC1)NC(=O)c1c(c3ccc(Cl)c(Cl)c3n1C)C2C#N (racemic) | thermal stability |  | DSF | 10 µM | ΔTm | -0.4 °C
CC(=O)N1CCC(c2ccc(C(=O)NC3=NCCN3)cc2C(F)(F)F)CC1 | cell-free assay |  | competition with immobilised ligand | 1 µM | remaining binding | 100%
CC(C)(C)c1nc2c(s1)c1nc(N)ncc1c1ccc(NS(=O)(=O)c3c(F)cccc3F)c(F)c12 | enzyme activity | inhibitor | radiometric | 1 µM | remaining activity | 97%
Cc1c(NC(=O)c2cc(C(N)=O)nc3cc(F)ccc23)c(C(F)(F)F)nn1Cc1ccc(C(C)(C)C)cc1 | cell-free assay |  | competition with immobilised ligand | 1 µM | remaining binding | 84%
O=C(Nc1cnn(-c2csc(C(=O)NC3COC3)c2)c1)Nc1c(F)cccc1Cl | enzyme activity | inhibitor |  | 5 µM | remaining activity | 99.6%
